Laboratory results from ChEMBL document CHEMBL4813962, “Design, synthesis and biological evaluation of sulfamoylphenyl-quinazoline derivatives as potential EGFR/CAIX dual inhibitors” (Eur J Med Chem, 2021).

Experiments:
[1] = system: A549; assay: cells; format: functional, cell-based; settings: Homo sapiens, A549, 72 h;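 also: antiproliferative effect read out as loss of cell viability by MTT assay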
[2] = system: A-431; assay: cells; format: functional, cell-based; settings: Homo sapiens, A-431, 72 h
[3] = system: NCI-H1975; assay: Antiproliferative activity against human NCI-H1975 cells assessed as reduction in cell viability incubated for 72 hrs by MTT assay; format: functional, cell-based; settings: NCI-H1975, 72 h
[4] = molecular target: Epidermal growth factor receptor (Homo sapiens, UniProt P00533)
Chain of Epidermal growth factor receptor (Homo sapiens, UniProt P00533) (P00533 whole entry): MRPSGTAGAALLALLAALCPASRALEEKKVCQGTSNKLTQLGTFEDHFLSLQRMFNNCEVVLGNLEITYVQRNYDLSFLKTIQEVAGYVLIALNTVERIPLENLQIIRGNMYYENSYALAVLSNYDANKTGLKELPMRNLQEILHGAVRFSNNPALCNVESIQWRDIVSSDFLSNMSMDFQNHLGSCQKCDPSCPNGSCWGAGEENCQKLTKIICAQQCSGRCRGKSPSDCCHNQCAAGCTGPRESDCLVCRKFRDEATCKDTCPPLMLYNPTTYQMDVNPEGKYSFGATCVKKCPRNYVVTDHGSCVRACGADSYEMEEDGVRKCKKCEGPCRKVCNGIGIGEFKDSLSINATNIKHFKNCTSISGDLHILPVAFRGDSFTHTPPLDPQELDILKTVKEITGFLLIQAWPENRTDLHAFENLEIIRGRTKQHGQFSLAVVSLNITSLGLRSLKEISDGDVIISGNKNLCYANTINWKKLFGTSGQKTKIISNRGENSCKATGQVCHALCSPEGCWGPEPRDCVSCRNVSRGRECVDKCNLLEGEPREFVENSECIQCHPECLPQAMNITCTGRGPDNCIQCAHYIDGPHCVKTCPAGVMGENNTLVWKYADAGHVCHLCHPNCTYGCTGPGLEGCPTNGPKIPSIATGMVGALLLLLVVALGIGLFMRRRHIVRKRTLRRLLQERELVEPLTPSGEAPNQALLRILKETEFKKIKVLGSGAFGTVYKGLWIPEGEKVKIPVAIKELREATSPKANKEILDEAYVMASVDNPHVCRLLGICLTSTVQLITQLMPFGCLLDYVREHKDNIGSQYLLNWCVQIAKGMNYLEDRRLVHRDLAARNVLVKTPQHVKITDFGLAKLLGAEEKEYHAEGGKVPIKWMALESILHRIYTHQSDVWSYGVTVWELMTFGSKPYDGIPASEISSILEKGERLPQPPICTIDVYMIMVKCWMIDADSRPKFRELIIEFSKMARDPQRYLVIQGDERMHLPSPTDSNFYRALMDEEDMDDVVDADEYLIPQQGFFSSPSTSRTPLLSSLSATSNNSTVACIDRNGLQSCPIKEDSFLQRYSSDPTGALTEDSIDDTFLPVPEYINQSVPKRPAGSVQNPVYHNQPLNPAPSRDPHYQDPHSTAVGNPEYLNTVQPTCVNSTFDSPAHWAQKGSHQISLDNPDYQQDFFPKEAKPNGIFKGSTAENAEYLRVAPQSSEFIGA

[5] = molecular target: Epidermal growth factor receptor (Homo sapiens, UniProt P00533, T790M)
Chain of Epidermal growth factor receptor (Homo sapiens, UniProt P00533, T790M) (P00533 25-1210 T790M limits assumed): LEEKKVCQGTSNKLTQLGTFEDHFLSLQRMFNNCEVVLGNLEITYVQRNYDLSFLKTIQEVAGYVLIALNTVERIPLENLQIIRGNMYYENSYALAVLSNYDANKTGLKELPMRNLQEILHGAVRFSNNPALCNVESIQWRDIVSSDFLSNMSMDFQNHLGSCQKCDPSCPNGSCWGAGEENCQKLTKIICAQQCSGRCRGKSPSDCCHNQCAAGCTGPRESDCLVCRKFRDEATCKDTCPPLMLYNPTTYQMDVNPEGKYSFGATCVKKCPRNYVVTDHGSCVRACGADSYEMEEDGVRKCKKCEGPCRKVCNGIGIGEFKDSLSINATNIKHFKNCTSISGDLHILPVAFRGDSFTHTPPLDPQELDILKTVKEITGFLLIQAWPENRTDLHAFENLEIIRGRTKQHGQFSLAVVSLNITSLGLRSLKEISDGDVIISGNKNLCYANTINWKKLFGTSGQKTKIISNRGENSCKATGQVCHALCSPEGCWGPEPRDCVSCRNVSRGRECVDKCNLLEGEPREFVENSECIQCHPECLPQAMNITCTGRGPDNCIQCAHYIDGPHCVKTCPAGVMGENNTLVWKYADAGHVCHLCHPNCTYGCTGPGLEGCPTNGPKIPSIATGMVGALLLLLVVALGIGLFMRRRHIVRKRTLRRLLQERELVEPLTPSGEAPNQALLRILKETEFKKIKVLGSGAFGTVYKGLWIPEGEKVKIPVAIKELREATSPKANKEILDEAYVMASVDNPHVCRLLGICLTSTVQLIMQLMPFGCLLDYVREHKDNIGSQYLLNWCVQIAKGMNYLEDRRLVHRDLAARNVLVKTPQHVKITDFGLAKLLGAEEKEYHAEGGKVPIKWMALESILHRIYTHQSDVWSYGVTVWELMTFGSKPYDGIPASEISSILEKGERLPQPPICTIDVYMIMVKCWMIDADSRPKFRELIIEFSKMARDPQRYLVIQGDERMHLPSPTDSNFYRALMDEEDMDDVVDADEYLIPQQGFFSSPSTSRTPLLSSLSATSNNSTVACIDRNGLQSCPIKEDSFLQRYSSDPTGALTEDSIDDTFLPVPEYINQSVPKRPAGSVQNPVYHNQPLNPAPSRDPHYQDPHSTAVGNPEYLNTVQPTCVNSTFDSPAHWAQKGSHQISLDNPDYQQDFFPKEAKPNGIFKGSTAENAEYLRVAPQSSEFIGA

[6] = molecular target: Carbonic anhydrase 2 (Homo sapiens, UniProt P00918); assay: Inhibition of human carbonic anhydrase 2 using p-nitrophenyl acetate as substrate by UV-VIS spectrophotometric analysis
[7] = molecular target: Carbonic anhydrase 9 (Homo sapiens, UniProt Q16790)
[8] = system: L02; assay: cells; format: functional, cell-based; settings: Homo sapiens, L02, 72 h
[9] = system: NCI-H1975; assay: Cytotoxicity against human NCI-H1975 cells assessed as reduction in cell viability incubated for 72 hrs under hypoxic condition by MTT assay; format: functional, cell-based; settings: NCI-H1975, 72 h
Procedure, shortened: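 H1975 cells grown in medium with 10% FBS and penicillin/streptomycin under hypoxia (1% O2, 94% N2, 5% CO2) at 37 °C. Compounds dissolved in DMSO and diluted in medium, final DMSO below 0.4%. Incubated 72 h at 37 °C, then MTT (5 mg/mL) for 4 h. Formazan dissolved in DMSO and OD read at 570/630 nm. IC50 from three parallel experiments.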

SMILES	IC50 [1] [µM]	IC50 [2] [µM]	IC50 [3] [µM]	IC50 [4] [µM]	IC50 [5] [µM]	IC50 [6] [µM]	IC50 [7] [µM]	IC50 [8] [µM]	IC50 [9] [µM]
COc1cc2ncnc(Nc3cccc(Cl)c3F)c2cc1OCCCCC(=O)Nc1ccc(S(N)(=O)=O)cc1	10.5	5.56	6.93	0.0348	0.018	–	–	–	–
NS(=O)(=O)c1ccc(CCNC(=S)Nc2ccc3ncnc(Nc4cccc(C(F)(F)F)c4)c3c2)cc1	9.05	16.8	4.25	0.0426	0.0934	0.241	0.313	–	–
COc1cc2ncnc(Nc3ccc(OCc4cccc(F)c4)c(Cl)c3)c2cc1OCCCCC(=O)Nc1ccc(S(N)(=O)=O)cc1	7.86	7.79	5.67	0.0165	0.0228	–	–	–	–
C=CC(=O)Nc1cc(Nc2nccc(-c3cn(C)c4ccccc34)n2)c(OC)cc1N(C)CCN(C)C [OSIMERTINIB]	–	[…]	[…]	–	–	–	–	> 40	[…]
NS(=O)(=O)c1ccc(NC(=S)Nc2ccc3ncnc(Nc4cccc(C(F)(F)F)c4)c3c2)cc1	10.1	21.7	7.59	0.0512	0.135	0.526	0.578	–	–
NS(=O)(=O)c1ccc(CCNC(=S)Nc2ccc3ncnc(Nc4ccc(OCc5cccc(F)c5)c(Cl)c4)c3c2)cc1	6.63	5.77	5.16	0.0284	0.0667	–	–	–	–
